Assay results from ChEMBL document CHEMBL2311478, “Macrolactonolides: a novel class of anti-inflammatory compounds” (Bioorg Med Chem, 2013).
The source made the active and inactive calls. No cut-off for these calls is given here.

Legend:
[1] = Drug uptake in mouse J774A1 cells at 10 uM after 3 hrs by LC-MS/MS method; assay type: ADME, cell-based; details: j774.a1, 3 h
Summary of the method: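 Uptake in J774A.1 macrophages seeded two days before at 2 × 10^5 cells/well. Cells were exposed to 10 µM compound for 3 h in DMEM/25 mM Hepes without supplements, washed with ice-cold PBS and lysed in 0.5% Triton X-100. Lysate was measured by LC–MS/MS, using a cell volume of 1.68 µL per 10^6 cells. Result is the I/E ratio, with E taken as 10 µM.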

[2] = Drug uptake in mouse J774A1 cells assessed as compound retention at 10 uM after 3 hrs by LC-MS/MS method; assay type: ADME, cell-based; details: j774.a1, 3 h
Summary of the method: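 J774A.1 cells were loaded with 10 µM compound for 3 h in DMEM/25 mM Hepes, then incubated 3 h in fresh medium. Cells were washed, lysed in 0.5% Triton X-100 and analysed by LC–MS/MS. Retention is the percentage of the initially accumulated amount remaining. Triplicates, mean ± SD from one representative experiment.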

Glucocorticoid receptor [3] = molecular target: T1, Glucocorticoid receptor (Homo sapiens, UniProt P04150); experiment: Displacement of [3H]-dexamethasone human glucocorticoid receptor alpha expressed in 293 MSR cells after 60 mins by scintillation counting; assay type: cell-based
T1 sequence (P04150 whole entry): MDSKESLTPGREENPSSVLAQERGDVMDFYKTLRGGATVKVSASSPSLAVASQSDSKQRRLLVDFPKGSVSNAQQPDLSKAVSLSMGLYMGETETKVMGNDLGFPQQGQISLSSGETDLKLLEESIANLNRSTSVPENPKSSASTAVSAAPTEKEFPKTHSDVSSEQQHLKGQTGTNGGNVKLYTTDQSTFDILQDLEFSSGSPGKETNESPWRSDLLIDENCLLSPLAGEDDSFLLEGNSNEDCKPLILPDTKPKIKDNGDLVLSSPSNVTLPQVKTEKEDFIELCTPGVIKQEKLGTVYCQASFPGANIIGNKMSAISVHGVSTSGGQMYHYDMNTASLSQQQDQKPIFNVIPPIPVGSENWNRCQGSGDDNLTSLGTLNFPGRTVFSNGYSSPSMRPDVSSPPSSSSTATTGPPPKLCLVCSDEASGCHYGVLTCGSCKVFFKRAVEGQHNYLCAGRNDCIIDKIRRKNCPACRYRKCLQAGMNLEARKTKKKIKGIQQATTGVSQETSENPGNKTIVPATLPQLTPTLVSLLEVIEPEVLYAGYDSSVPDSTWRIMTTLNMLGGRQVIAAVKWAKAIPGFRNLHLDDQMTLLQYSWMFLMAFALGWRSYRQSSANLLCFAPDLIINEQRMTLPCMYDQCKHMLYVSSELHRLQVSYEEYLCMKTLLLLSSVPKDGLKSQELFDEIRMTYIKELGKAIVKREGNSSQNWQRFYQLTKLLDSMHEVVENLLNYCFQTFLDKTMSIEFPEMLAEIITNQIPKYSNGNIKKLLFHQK

Glucocorticoid receptor [4] = molecular target: T1, Glucocorticoid receptor; experiment: Binding affinity to glucocorticoid receptor (unknown origin) by fluorescence polarization competitive binding assay
Rattus norvegicus [5] = experiment: Antiinflammatory activity against ovalbumin-induced airway allergic Brown-Norway rat model assessed as decrease of neutrophils in bronchoalveolar lavage fluid at 11 mg/kg administered intranasally as dry powder measured on day 29 after ovalbumin challenge; assay type: functional, organism-based; set-up: dose 11 mg/kg
Rattus norvegicus [6] = experiment: Antiinflammatory activity against ovalbumin-induced airway allergic Brown-Norway rat model assessed as decrease of eosinophils in bronchoalveolar lavage fluid at 11 mg/kg administered intranasally as dry powder measured on day 29 after ovalbumin challenge (reference value: 53.1%); assay type: functional, Lung; set-up: scale not given: the % may be the effect or the level left
Rattus norvegicus [7] = experiment: Antiinflammatory activity against ovalbumin-induced airway allergic Brown-Norway rat model assessed as decrease of macrophages in bronchoalveolar lavage fluid at 11 mg/kg administered intranasally as dry powder measured on day 29 after ovalbumin challenge; assay type: functional, organism-based; set-up: dose 11 mg/kg; details: Lung

SMILES	EC50 (Glucocorticoid receptor [3]) [µM]	EC50 (Glucocorticoid receptor [4]) [µM]	other results
C[C@@H]1C[C@H]2[C@@H]3CCC4=CC(=O)C=C[C@]4(C)[C@@]3(F)[C@@H](O)C[C@]2(C)[C@@]1(O)C(=O)CO [DEXAMETHASONE]	–	–	Drug uptake [1]: Not Active; Drug uptake [2]: Not Active
CC[C@H]1OC(=O)[C@H](C)[C@@H](O)[C@H](C)[C@@H](O[C@@H]2O[C@H](C)C[C@H](N(C)C)[C@H]2O)[C@](C)(O)C[C@@H](C)CN(CCCNC(=O)[C@H]2[C@H](C)C[C@H]3[C@@H]4CCC5=CC(=O)C=C[C@]5(C)[C@@]4(F)[C@@H](O)C[C@@]32C)[C@H](C)[C@@H](O)[C@]1(C)O	> 25	2.81	–
CC[C@H]1OC(=O)[C@H](C)[C@@H](O)[C@H](C)[C@@H](O[C@@H]2O[C@H](C)C[C@H](N(C)C)[C@H]2O)[C@](C)(O)C[C@@H](C)CN(CCCNC(=O)[C@@]2(O)[C@H](C)C[C@H]3[C@@H]4C[C@H](F)C5=CC(=O)C=C[C@]5(C)[C@H]4[C@@H](O)C[C@@]32C)[C@H](C)[C@@H](O)[C@]1(C)O	5.91	0.55	–
CC[C@H]1OC(=O)[C@H](C)[C@@H](O[C@H]2C[C@@](C)(OC)[C@@H](O)[C@H](C)O2)[C@H](C)[C@@H](O[C@@H]2O[C@H](C)C[C@H](N(C)C)[C@H]2O)[C@](C)(O)C[C@@H](C)CN(CCCNC(=O)[C@H]2[C@H](C)C[C@H]3[C@@H]4C[C@H](F)C5=CC(=O)C=C[C@]5(C)[C@@]4(F)[C@@H](O)C[C@@]32C)[C@H](C)[C@@H](O)[C@]1(C)O	0.53	0.09	–
CC[C@H]1OC(=O)[C@H](C)[C@@H](O[C@H]2C[C@@](C)(OC)[C@@H](O)[C@H](C)O2)[C@H](C)[C@@H](O[C@@H]2O[C@H](C)C[C@H](N(C)C)[C@H]2O)[C@](C)(O)C[C@@H](C)CN(CCCNC(=O)[C@H]2CC[C@H]3[C@@H]4CCC5=CC(=O)CC[C@]5(C)[C@H]4[C@@H](O)C[C@]23C)[C@H](C)[C@@H](O)[C@]1(C)O	> 25	> 10	–
CC[C@H]1OC(=O)[C@H](C)[C@@H](O)[C@H](C)[C@@H](O[C@@H]2O[C@H](C)C[C@H](N(C)C)[C@H]2O)[C@](C)(O)C[C@@H](C)CN(CCCNC(=O)[C@@]2(O)[C@H](C)C[C@H]3[C@@H]4C[C@H](F)C5=CC(=O)C=C[C@]5(C)[C@@]4(F)[C@@H](O)C[C@@]32C)[C@H](C)[C@@H](O)[C@]1(C)O	3.36	0.69	–
CC[C@H]1OC(=O)[C@H](C)[C@@H](O[C@H]2C[C@@](C)(OC)[C@@H](O)[C@H](C)O2)[C@H](C)[C@@H](O[C@@H]2O[C@H](C)C[C@H](N(C)C)[C@H]2O)[C@](C)(O)C[C@@H](C)CN(CCCNC(=O)[C@@]2(O)[C@H](C)C[C@H]3[C@@H]4C[C@H](F)C5=CC(=O)C=C[C@]5(C)[C@H]4[C@@H](O)C[C@@]32C)[C@H](C)[C@@H](O)[C@]1(C)O	> 25	1.44	–
CC[C@H]1OC(=O)[C@H](C)[C@@H](O[C@H]2C[C@@](C)(OC)[C@@H](O)[C@H](C)O2)[C@H](C)[C@@H](O[C@@H]2O[C@H](C)C[C@H](N(C)C)[C@H]2O)[C@](C)(O)C[C@@H](C)CN(CCCNC(=O)[C@@]2(O)C(C)C[C@H]3[C@@H]4CCC5=CC(=O)C=C[C@]5(C)[C@@]4(Cl)[C@@H](O)C[C@@]32C)[C@H](C)[C@@H](O)[C@]1(C)O (single isomer, unassigned)	> 25	> 10	–
CC[C@H]1OC(=O)[C@H](C)[C@@H](O[C@H]2C[C@@](C)(OC)[C@@H](O)[C@H](C)O2)[C@H](C)[C@@H](O[C@@H]2O[C@H](C)C[C@H](N(C)C)[C@H]2O)[C@](C)(O)C[C@@H](C)CN(CCCNC(=O)[C@@]2(O)CC[C@H]3[C@@H]4CCC5=CC(=O)CC[C@]5(C)[C@H]4[C@@H](O)C[C@@]32C)[C@H](C)[C@@H](O)[C@]1(C)O	> 25	> 10	–
CCC(=O)OCC(=O)[C@@]1(OC(=O)CC)[C@@H](C)C[C@H]2[C@@H]3CCC4=CC(=O)C=C[C@]4(C)[C@@]3(Cl)[C@@H](O)C[C@@]21C [BECLOMETHASONE DIPROPIONATE]	–	–	Activity (Rattus norvegicus [5]): inactive; Activity (Rattus norvegicus [6]): 43%; Activity (Rattus norvegicus [7]): inactive
CC[C@H]1OC(=O)[C@H](C)[C@@H](O[C@H]2C[C@@](C)(OC)[C@@H](O)[C@H](C)O2)[C@H](C)[C@@H](O[C@@H]2O[C@H](C)C[C@H](N(C)C)[C@H]2O)[C@](C)(O)C[C@@H](C)CN(CCCNC(=O)[C@@]2(O)[C@H](C)C[C@H]3[C@@H]4C[C@H](F)C5=CC(=O)C=C[C@]5(C)[C@@]4(Cl)[C@@H](O)C[C@@]32C)[C@H](C)[C@@H](O)[C@]1(C)O	3.81	1.5	–
CC[C@H]1OC(=O)[C@H](C)[C@@H](O)[C@H](C)[C@@H](O[C@@H]2O[C@H](C)C[C@H](N(C)C)[C@H]2O)[C@](C)(O)C[C@@H](C)CN(CCCNC(=O)[C@@]2(O)[C@H](C)C[C@H]3[C@@H]4C[C@H](F)C5=CC(=O)C=C[C@]5(C)[C@@]4(Cl)[C@@H](O)C[C@@]32C)[C@H](C)[C@@H](O)[C@]1(C)O	1.68	0.35	–
CC[C@H]1OC(=O)[C@H](C)[C@@H](O)[C@H](C)[C@@H](O[C@@H]2O[C@H](C)C[C@H](N(C)C)[C@H]2O)[C@](C)(O)C[C@@H](C)CN(CCCNC(=O)[C@@]2(O)[C@H](C)C[C@H]3[C@@H]4CCC5=CC(=O)CC[C@]5(C)[C@H]4[C@@H](O)C[C@@]32C)[C@H](C)[C@@H](O)[C@]1(C)O	> 25	6.2	–
CC[C@H]1OC(=O)[C@H](C)[C@@H](O[C@H]2C[C@@](C)(OC)[C@@H](O)[C@H](C)O2)[C@H](C)[C@@H](O[C@@H]2O[C@H](C)C[C@H](N(C)C)[C@H]2O)[C@](C)(O)C[C@@H](C)CN(CCCNC(=O)[C@@]2(O)[C@H](C)C[C@H]3[C@@H]4CCC5=CC(=O)C=C[C@]5(C)[C@@]4(F)[C@@H](O)C[C@@]32C)[C@H](C)[C@@H](O)[C@]1(C)O	23	2.09	–
CC[C@H]1OC(=O)[C@H](C)[C@@H](O[C@H]2C[C@@](C)(OC)[C@@H](O)[C@H](C)O2)[C@H](C)[C@@H](O[C@@H]2O[C@H](C)C[C@H](N(C)C)[C@H]2O)[C@](C)(O)C[C@@H](C)CN(CCCNC(=O)[C@@]2(O)[C@H](C)C[C@H]3[C@@H]4C[C@H](F)C5=CC(=O)C=C[C@]5(C)[C@@]4(F)[C@@H](O)C[C@@]32C)[C@H](C)[C@@H](O)[C@]1(C)O	> 25	0.91	–
CC[C@H]1OC(=O)[C@H](C)[C@@H](O[C@H]2C[C@@](C)(OC)[C@@H](O)[C@H](C)O2)[C@H](C)[C@@H](O[C@@H]2O[C@H](C)C[C@H](N(C)C)[C@H]2O)[C@](C)(O)C[C@@H](C)CN(CCCNC(=O)[C@@]2(O)CC[C@H]3[C@@H]4CCC5=CC(=O)C=C[C@]5(C)[C@H]4[C@@H](O)C[C@@]32C)[C@H](C)[C@@H](O)[C@]1(C)O	> 25	> 10	–
C[C@@H]1C[C@H]2[C@@H]3CCC4=CC(=O)C=C[C@]4(C)[C@@]3(F)[C@@H](O)C[C@]2(C)[C@H]1C(=O)CO [DESOXIMETASONE]	–	–	Drug uptake [1]: Not Active; Drug uptake [2]: Not Active
